Assay results published in ChEMBL document CHEMBL3997782, “Methoxylated 2'-hydroxychalcones as antiparasitic hit compounds” (Eur J Med Chem, 2017).

Tests used:
CYP2C9 = CYP2C9 (Homo sapiens, UniProt P11712); experiment: Inhibition of human CYP2C9 expressed in baculovirus-infected insect cells at 10 uM using Luciferin-H as substrate in presence of NADPH by P450-Glo luminescence assay relative to control; conditions: probe Luciferin-H
[1] = Cytotoxicity against human […] cells assessed as cell growth at 10 uM by Cell titer-Glo assay relative to control; format: cell-based; conditions: WI-38 cells, read-out: Activity
Summary of the method: (§1)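 A549 and WI-38 cells grown in DMEM with 10% v/v FCS, streptomycin 100 µg/ml and penicillin G 100 U/ml. Cell number read as cellular ATP by CellTiter-Glo luminescence. Growth 60–100% scored non-cytotoxic, 0–60% cytostatic, below 0 cytotoxic.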

CYP2C19 = CYP2C19 (Homo sapiens, UniProt P33261); experiment: Inhibition of human CYP2C19 expressed in baculovirus-infected insect cells at 10 uM using Luciferin-H EGE as substrate in presence of NADPH by P450-Glo luminescence assay relative to control; format: ADME; conditions: probe Luciferin-H EGE
Summary of the method: (§2)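 CYP enzymes as microsomal preparations from baculovirus-infected insect cells, run on the P450-Glo luminogenic substrate platform. A fall in light output indicates inhibition.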

CYP1A2 = target: T1, CYP1A2 (Homo sapiens, UniProt P05177); experiment: Inhibition of human CYP1A2 expressed in baculovirus-infected insect cells at 10 uM using Luciferin-1A2 as substrate in presence of NADPH by P450-Glo luminescence assay relative to control; format: ADME; conditions: probe Luciferin-1A2; summary of the method: as §2
T1 sequence (P05177 whole entry): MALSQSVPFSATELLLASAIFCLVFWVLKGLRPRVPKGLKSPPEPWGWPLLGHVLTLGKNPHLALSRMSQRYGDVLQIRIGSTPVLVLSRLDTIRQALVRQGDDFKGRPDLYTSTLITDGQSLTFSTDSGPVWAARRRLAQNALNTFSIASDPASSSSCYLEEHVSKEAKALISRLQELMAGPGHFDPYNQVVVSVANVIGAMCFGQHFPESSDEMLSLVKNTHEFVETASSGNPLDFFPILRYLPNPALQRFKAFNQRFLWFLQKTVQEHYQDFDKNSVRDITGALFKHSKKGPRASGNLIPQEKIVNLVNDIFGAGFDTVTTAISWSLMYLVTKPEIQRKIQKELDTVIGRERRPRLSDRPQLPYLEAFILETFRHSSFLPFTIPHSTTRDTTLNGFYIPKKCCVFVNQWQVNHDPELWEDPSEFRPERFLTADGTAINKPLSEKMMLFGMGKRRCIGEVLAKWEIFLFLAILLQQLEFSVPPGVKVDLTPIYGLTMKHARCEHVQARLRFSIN

[2] = test system: Trypanosoma brucei brucei; experiment: Anti-parasitic activity against bloodstream form of Trypanosoma brucei brucei Lister 427 after 72 hrs by resazurin-based assay; format: functional; conditions: Lister 427, 72 h
Summary of the method: (§3)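 Bloodstream-form T. brucei, modified resazurin-based viability assay. EC50 is the arithmetic mean of at least two independent determinations, each run in triplicate.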

[3] = Selectivity index, ratio of CC50 for human THP1 cells to EC50 for anti-parasitic activity against bloodstream form of Trypanosoma brucei brucei Lister 427; format: toxicity; conditions: THP-1 cells, read-out: Ratio CC50/EC50
Summary of the method: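 SI = CC50 in PMA-differentiated THP-1 macrophages (MTT) divided by the antiparasitic EC50.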

Trypanosoma cruzi = experiment: Anti-parasitic activity against Trypanosoma cruzi Y promastigotes infected in HG39 cells at 10 uM by qPCR analysis relative to control; format: functional, cell-based; conditions: in the assay text read “trypomastigotes” for “promastigotes”
Summary of the method: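 Confluent HG39 cells (3 x 10^6 per well) infected at a 1:1 ratio with blood-derived T. cruzi Y strain trypomastigotes. Growth inhibition was read as parasite gDNA by TaqMan probe-based quantitative real-time PCR.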

Leishmania infantum = experiment: Anti-parasitic activity against Leishmania infantum amastigotes infected in human THP1 cells at 50 uM after 5 days by Giemsa staining based assay relative to control; format: functional, cell-based; conditions: THP-1, 120 h
Summary of the method: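 Intracellular L. infantum amastigotes in host cells, imaged by high-content automated imaging. Host cell number, infected cells and parasites per infected cell were counted. Infection Ratio = infected cells / total cells.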

CYP3A4 = CYP3A4 (Homo sapiens, UniProt P08684); experiment: Inhibition of human CYP3A4 expressed in baculovirus-infected insect cells at 10 uM using Luciferin-PFBE as substrate in presence of NADPH by P450-Glo luminescence assay relative to control; format: ADME; conditions: probe Luciferin-PFBE
[4] = Cytotoxicity against human A549 cells assessed as cell growth at 10 uM by Cell titer-Glo assay relative to control; format: cell-based; conditions: read-out: Activity; summary of the method: as §1
786-0 = experiment: Mitochondrial toxicity in human 786-O cells at 10 uM by mitotracker red chloromethyl-Xrosamine staining based-uptake method relative to control; format: cell-based; conditions: 786-0, 10 µM
Summary of the method: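 786-O renal carcinoma cells kept in RPMI-1640 with 2 mM glutamine, 10% v/v FCS, streptomycin 100 µg/ml and penicillin G 100 U/ml. Mitochondrial toxicity monitored by MitoTracker Red CMXRos uptake with high-content imaging.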

Aurora kinase B = Aurora kinase B (Homo sapiens, UniProt Q96GD4); experiment: Inhibition of N-terminal-GST-tagged recombinant full length human Aurora B expressed in baculovirus infected Sf9 cells at 10 uM using native Swine Myelin Basic Protein as substrate measured after 60 mins by ADP-Glo assay relative to control; conditions: probe native Swine Myelin Basic Protein
Summary of the method: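 Aurora B kinase activity measured by ADP-Glo, which detects ADP formed through a coupled luciferase luminescence read-out.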

[5] = Cytotoxicity against human THP1 cells by MTT assay; format: cell-based; conditions: THP-1 cells
Summary of the method: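 THP-1 cells differentiated to macrophages with PMA, viability read by colorimetric MTT. CC50 and NOAEL are the arithmetic mean of at least two independent determinations, each run in triplicate.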

[6] = Lipophilicity, log P of the compound; format: physicochemical; conditions: octanol/water
[7] = test system: Trypanosoma brucei brucei; experiment: Anti-parasitic activity against bloodstream form of Trypanosoma brucei brucei Lister 427 at 10 uM after 72 hrs by resazurin-based assay relative to control; format: functional; conditions: Lister 427, 72 h; summary of the method: as §3
hERG (KCNH2) = hERG (KCNH2) (Homo sapiens, UniProt Q12809); experiment: Inhibition of human ERG at 10 uM by Tracer Red dye based fluorescence polarization assay relative to control; conditions: probe Tracer Red dye
CYP2D6 = CYP2D6 (Homo sapiens, UniProt P10635); experiment: Inhibition of human CYP2D6 expressed in baculovirus-infected insect cells at 10 uM using Luciferin-ME EGE as substrate in presence of NADPH by P450-Glo luminescence assay relative to control; format: ADME; conditions: probe Luciferin-ME EGE; summary of the method: as §2
Sequence of CYP2D6 (P10635 whole entry): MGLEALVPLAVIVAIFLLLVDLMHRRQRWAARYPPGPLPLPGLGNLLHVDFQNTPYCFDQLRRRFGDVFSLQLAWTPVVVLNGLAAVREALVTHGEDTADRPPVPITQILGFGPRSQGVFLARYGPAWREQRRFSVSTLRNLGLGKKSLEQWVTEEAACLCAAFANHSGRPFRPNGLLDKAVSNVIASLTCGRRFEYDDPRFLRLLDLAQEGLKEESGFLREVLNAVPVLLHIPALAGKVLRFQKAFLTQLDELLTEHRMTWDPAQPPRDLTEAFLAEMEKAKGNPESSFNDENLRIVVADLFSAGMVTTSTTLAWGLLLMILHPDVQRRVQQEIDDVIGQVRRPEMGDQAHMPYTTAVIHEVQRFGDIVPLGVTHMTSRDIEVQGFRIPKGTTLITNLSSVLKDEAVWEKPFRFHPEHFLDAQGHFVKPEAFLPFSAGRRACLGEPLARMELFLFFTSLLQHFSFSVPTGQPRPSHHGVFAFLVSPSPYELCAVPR

Sequence of Aurora kinase B (Q96GD4 whole entry): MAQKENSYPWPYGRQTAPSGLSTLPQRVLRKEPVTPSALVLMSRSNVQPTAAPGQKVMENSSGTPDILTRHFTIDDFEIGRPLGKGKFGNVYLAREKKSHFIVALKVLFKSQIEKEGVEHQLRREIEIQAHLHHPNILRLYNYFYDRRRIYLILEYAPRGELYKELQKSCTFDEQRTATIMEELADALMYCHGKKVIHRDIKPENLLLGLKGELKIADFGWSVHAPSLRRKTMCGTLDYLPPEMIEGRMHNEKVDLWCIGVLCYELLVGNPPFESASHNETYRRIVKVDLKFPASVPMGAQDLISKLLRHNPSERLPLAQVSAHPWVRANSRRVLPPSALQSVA
Sequence of CYP2C19 (P33261 whole entry): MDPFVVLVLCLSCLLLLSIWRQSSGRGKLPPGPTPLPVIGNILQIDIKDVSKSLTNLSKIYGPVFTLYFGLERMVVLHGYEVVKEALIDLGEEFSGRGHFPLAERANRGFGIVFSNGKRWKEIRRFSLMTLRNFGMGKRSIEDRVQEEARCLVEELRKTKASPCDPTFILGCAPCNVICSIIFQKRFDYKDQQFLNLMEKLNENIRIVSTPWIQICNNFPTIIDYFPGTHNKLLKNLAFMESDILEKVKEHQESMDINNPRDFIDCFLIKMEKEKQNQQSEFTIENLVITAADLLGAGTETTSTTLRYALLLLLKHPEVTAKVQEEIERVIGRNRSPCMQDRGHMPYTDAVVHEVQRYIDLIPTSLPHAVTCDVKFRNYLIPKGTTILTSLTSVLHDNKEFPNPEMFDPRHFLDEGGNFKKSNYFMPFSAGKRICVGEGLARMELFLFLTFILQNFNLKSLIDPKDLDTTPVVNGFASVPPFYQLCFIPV
Sequence of CYP3A4 (P08684 whole entry): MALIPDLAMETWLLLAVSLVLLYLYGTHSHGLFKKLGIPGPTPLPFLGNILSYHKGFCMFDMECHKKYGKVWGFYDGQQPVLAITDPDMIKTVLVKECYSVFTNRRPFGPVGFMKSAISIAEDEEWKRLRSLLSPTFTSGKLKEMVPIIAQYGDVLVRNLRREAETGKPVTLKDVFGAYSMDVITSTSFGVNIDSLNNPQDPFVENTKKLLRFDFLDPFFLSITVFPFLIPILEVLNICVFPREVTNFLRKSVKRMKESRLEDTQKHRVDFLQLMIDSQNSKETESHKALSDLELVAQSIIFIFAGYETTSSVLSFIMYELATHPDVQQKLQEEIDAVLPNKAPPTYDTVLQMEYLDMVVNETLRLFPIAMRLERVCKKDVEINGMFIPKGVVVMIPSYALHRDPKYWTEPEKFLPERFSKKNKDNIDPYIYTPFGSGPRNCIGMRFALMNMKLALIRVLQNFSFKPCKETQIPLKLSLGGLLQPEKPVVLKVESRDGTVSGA
Sequence of hERG (KCNH2) (Q12809 whole entry): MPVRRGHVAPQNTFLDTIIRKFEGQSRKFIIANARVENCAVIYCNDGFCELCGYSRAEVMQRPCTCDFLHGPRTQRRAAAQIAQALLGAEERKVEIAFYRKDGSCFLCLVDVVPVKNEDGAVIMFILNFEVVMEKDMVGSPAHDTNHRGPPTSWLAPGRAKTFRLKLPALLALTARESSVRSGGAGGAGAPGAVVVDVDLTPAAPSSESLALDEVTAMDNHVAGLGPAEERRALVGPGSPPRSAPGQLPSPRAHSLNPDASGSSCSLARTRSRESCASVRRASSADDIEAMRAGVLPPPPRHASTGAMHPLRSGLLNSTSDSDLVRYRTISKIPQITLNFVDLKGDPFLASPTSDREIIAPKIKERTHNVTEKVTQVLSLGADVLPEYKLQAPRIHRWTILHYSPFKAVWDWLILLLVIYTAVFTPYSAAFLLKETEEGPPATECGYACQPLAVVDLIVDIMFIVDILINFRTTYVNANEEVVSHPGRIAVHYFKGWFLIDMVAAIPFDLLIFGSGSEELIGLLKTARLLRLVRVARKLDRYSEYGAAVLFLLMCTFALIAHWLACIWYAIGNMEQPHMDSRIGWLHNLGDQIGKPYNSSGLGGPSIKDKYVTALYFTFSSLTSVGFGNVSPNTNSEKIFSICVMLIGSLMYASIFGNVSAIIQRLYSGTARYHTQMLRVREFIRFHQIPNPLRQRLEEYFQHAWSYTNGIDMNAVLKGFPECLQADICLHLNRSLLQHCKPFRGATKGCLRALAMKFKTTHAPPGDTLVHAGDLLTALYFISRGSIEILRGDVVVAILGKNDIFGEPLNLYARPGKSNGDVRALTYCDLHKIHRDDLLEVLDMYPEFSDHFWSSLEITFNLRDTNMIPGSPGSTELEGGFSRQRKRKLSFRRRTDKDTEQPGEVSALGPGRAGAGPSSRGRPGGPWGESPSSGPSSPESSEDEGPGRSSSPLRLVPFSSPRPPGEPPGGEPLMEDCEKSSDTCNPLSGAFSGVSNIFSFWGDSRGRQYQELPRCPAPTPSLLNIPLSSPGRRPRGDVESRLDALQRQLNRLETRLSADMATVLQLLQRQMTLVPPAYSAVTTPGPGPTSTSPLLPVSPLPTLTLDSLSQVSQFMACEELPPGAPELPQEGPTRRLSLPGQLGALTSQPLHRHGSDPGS
Sequence of CYP2C9 (P11712 whole entry): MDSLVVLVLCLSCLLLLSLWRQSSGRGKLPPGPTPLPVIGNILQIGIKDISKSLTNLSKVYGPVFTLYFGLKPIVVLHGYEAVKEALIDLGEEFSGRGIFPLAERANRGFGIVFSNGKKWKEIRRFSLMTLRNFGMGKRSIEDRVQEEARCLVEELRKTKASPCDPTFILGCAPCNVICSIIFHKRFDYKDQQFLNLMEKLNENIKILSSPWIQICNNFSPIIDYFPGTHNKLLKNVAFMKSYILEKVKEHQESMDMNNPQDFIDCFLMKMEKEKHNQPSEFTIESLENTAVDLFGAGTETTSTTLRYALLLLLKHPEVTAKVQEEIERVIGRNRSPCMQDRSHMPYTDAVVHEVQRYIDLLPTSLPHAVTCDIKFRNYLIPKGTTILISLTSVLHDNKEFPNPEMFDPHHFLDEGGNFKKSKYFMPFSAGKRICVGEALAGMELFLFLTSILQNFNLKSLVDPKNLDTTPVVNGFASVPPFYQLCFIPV

inhibition at 10 µM (CYP2C9) [%] | inhibition at 10 µM (CYP2C19) [%] | inhibition at 10 µM (CYP1A2) [%] | EC50 [2] [µM] | inhibition at 10 µM (CYP3A4) [%] | inhibition at 1 h, 10 µM (Aurora kinase B) [%] | logP [6] | inhibition at 10 µM (CYP2D6) [%] | EC50 (Trypanosoma cruzi) [µM] | SMILES | viability at 10 µM [1] [%] | selectivity ratio [3] | inhibition at 10 µM (Trypanosoma cruzi) [%] | inhibition at 50 µM (Leishmania infantum) [%] | viability at 10 µM [4] [%] | Activity (786-0) [%] | CC50 [5] [µM] | inhibition at 10 µM [7] [%] | inhibition at 10 µM (hERG (KCNH2)) [%]
– | – | – | 2.99 | – | – | – | – | – | COc1ccc2c(=O)c(O)c(-c3ccc(OC)c(OC)c3)oc2c1 | – | 8 | – | – | – | – | – | – | –
– | – | – | 1.14 | – | – | – | – | – | COc1cccc(-c2oc3cc(OC)ccc3c(=O)c2O)c1 | – | 8 | – | – | – | – | – | – | –
– | – | – | 2.02 | – | – | – | – | – | COc1ccc2oc(-c3ccc(OC)c(OC)c3)c(O)c(=O)c2c1 | – | 5 | – | – | – | – | – | – | –
– | – | – | – | – | – | – | – | 2.2 | CC1CS(=O)(=O)CCN1/N=C/c1ccc([N+](=O)[O-])o1 (stereo not given) [NIFURTIMOX] | – | – | – | – | – | – | – | – | –
– | – | – | 2.32 | – | – | – | – | – | COc1cccc(-c2oc3ccccc3c(=O)c2O)c1 | – | 4 | – | – | – | – | – | – | –

The next lines start with the compound.

SMILES | inhibition at 10 µM (CYP2C9) [%] | inhibition at 10 µM (CYP2C19) [%] | inhibition at 10 µM (CYP1A2) [%] | EC50 [2] [µM] | inhibition at 10 µM (CYP3A4) [%] | inhibition at 1 h, 10 µM (Aurora kinase B) [%] | logP [6] | inhibition at 10 µM (CYP2D6) [%] | EC50 (Trypanosoma cruzi) [µM] | viability at 10 µM [1] [%] | selectivity ratio [3] | inhibition at 10 µM (Trypanosoma cruzi) [%] | inhibition at 50 µM (Leishmania infantum) [%] | viability at 10 µM [4] [%] | Activity (786-0) [%] | CC50 [5] [µM] | inhibition at 10 µM [7] [%] | inhibition at 10 µM (hERG (KCNH2)) [%]
COc1cccc(/C=C/C(=O)c2ccccc2O)c1 | 17.1 | 76.2 | 85.6 | 1.3 | -1.4 | -6.6 | 3.94 | -8.4 | – | 118 | ≥ 19 | 46 | 11 | 105 | 6.2 | > 25 | 100 | 11.3
COc1ccc(/C=C/C(=O)c2cc(OC)ccc2O)cc1 | 25.8 | 47.3 | 85.2 | – | 6.2 | 107 | 3.87 | 79.6 | – | 15.8 | – | 9 | – | 91.3 | 15.8 | > 100 | 9 | 42.1
COc1ccc2c(=O)c(O)c(-c3cc(OC)c(OC)c(OC)c3)oc2c1 | – | – | – | 1.17 | – | – | – | – | – | – | 17 | – | – | – | – | – | – | –
COc1cccc(/C=C/C(=O)c2cc(OC)ccc2O)c1 | -31.7 | 69.6 | 84.2 | 2.1 | 14.3 | -15.1 | 3.87 | 52.2 | – | 87.5 | ≥ 12 | 28 | 14 | 116 | 13.4 | > 25 | 100 | 17.6
COc1ccc(C(=O)/C=C/c2c(OC)cccc2OC)c(O)c1 | -25.6 | 74.9 | 52.8 | 3.4 | 11.8 | 92.1 | 3.51 | 17.1 | – | 0.1 | ≥ 29 | 0 | – | 48.2 | 0 | > 100 | 98 | 18.8
